# Assay results published in ChEMBL document CHEMBL3774374, “The Effect of Small Molecules on Sterol Homeostasis: Measuring 7-Dehydrocholesterol in Dhcr7-Deficient Neuro2a Cells and Human Fibroblasts” (J Med Chem, 2016).
# Active and inactive are the calls of the source. No cut-off for these calls is given here.
# Tests used:
# N2a [1] = assay: Decrease in lanosterol levels in mouse Neuro2a cells by LC-MS analysis; type: functional, cell-based
# Method in brief: (§1)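 Control Neuro2a cells (10000/well, 0.5% FBS) on compound, 24 h. Hoechst cell count, then methanol lysis with labelled standards (d7-7-DHC, 13C3-desmosterol, 13C3-lanosterol), PTAD derivatization 20 min at RT, UPLC-MS SRM. GC-MS of silylated extract for further sterols.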
# N2a [2] = assay: Increase in 7-DHC levels in Dhcr7-deficient mouse Neuro2a cells at 200 nM after 24 hrs by LC-MS analysis; type: functional, cell-based
# Method in brief: (§2)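 384-well screen: Dhcr7-deficient Neuro2a cells (13000/well, 0.5% FBS) with compound at 20 or 200 nM (five wells each), 24 h at 37 °C. Cells counted after Hoechst imaging, then methanol lysis with d7-7-DHC standard, PTAD derivatization 20 min at RT, UPLC-MS SRM (7-DHC 560→365). Read-out is pg 7-DHC per cell.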
# N2a [3] = assay: Increase in 7-DHC levels in mouse Neuro2a cells at 100 nM by LC-MS analysis; type: functional
# Method in brief: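 Control Neuro2a cells in 96-well plates, treated at 1, 10 and 100 nM. 7-DHC measured by PTAD derivatization and UPLC-MS against deuterated 7-DHC standard; n > 3.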
# N2a [4] = assay: Decrease in desmosterol levels in mouse Neuro2a cells by LC-MS analysis; type: functional, cell-based; method in brief: as §1
# [5] = target: T1, Delta(24)-sterol reductase (Mus musculus) (UniProt Q8VCH6); assay: Inhibition of DR24 in Dhcr7-deficient mouse Neuro2a cells assessed as decrease in 7-DHC levels at 20 nM after 24 hrs by LC-MS analysis; type: cell-based; method in brief: as §2
# T1 sequence (whole entry): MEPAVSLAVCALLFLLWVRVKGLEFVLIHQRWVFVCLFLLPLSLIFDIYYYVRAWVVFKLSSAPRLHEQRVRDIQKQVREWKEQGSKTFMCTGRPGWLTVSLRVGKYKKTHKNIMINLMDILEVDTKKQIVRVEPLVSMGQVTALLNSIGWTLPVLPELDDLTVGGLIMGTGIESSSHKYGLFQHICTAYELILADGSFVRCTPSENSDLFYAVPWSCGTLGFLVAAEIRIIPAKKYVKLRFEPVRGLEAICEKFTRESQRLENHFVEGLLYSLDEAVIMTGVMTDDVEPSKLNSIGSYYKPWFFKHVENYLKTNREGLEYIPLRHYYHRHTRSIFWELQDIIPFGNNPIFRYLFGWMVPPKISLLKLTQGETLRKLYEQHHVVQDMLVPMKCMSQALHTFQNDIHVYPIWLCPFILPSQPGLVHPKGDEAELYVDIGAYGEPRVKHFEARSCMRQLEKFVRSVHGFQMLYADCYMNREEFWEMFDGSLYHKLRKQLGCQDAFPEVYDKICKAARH
# [6] = target: T2, 3-beta-hydroxysteroid-Delta(8),Delta(7)-isomerase (Mus musculus) (UniProt P70245); assay: Inhibition of delta 8-7 isomerase in Dhcr7-deficient mouse Neuro2a cells assessed as decrease in cholesterol levels at 1 uM by LC-MS/GC-MS analysis; type: cell-based
# T2 sequence (whole entry): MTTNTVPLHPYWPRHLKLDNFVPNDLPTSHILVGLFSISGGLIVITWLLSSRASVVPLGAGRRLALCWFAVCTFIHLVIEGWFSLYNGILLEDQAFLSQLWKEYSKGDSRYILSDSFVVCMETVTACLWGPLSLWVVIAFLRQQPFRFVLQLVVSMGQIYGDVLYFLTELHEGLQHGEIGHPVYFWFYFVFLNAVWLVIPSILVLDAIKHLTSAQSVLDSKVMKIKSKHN
# Method in brief: (§3)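 Follow-up (verification) assay in 96-well plates, run as the 384-well screen, in triplicate, at varying compound concentrations. Cells counted by Hoechst imaging, washed with PBS, then lysed in MeOH with BHT/TPP and isotope standards (d7-Chol, d7-7-DHC, 13C3-Des, 13C3-Lan). Sterols derivatised with PTAD for 20 min at RT and quantified by C18 UPLC-MS (SRM). Remaining sample silylated with BSTFA and run on GC-MS, quantified against d7-Chol.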
# [7] = target: T2, 3-beta-hydroxysteroid-Delta(8),Delta(7)-isomerase (Mus musculus); assay: Inhibition of delta 8-7 isomerase in mouse Neuro2a cells assessed as decrease in 7-DHC levels at 1 uM by LC-MS/GC-MS analysis; type: cell-based; method in brief: as §1
# [8] = target: T2, 3-beta-hydroxysteroid-Delta(8),Delta(7)-isomerase (Mus musculus); assay: Inhibition of delta 8-7 isomerase in Dhcr7-deficient mouse Neuro2a cells assessed as increase in zymostenol levels at 1 uM by LC-MS/GC-MS analysis; type: cell-based; method in brief: as §3
# [9] = Cytotoxicity against human SLOS fibroblasts at 5 uM after 5 days by Cell Titer assay; type: cell-based; details: fibroblast, 120 h
# [10] = target: T1, Delta(24)-sterol reductase (Mus musculus); assay: Inhibition of DR24 in Dhcr7-deficient mouse Neuro2a cells assessed as decrease in 7-DHC levels at 1 uM by LC-MS/GC-MS analysis; type: cell-based
# Method in brief: (§4)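 Dhcr7-deficient Neuro2a cells (13000/well, 0.5% FBS medium) on predeposited compound, 24 h at 37 °C. Hoechst-stained and imaged to count cells. Lysed in methanol containing isotope-labelled sterol standards, derivatized with PTAD 20 min at RT, then isocratic C18 UPLC-MS/SRM. Remaining extract silylated with BSTFA for GC-MS, quantified against d7-cholesterol. Follow-up runs in triplicate.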
# [11] = target: 3-beta-hydroxysteroid-Delta(8),Delta(7)-isomerase (Homo sapiens) (UniProt Q15125); assay: Inhibition of delta 8-7 isomerase in human SLOS fibroblasts assessed as decrease in 7-DHC levels at 10 nM after 5 days by LC-MS/GC-MS analysis
# Method in brief: (§5)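 SLOS patient skin fibroblasts (passage 8–20) grown in 96-well plates in delipidated serum with compound for 5 days; three different SLOS lines. Sterols quantified by PTAD-derivatized UPLC-MS plus GC-MS; 7-DHC expressed as percentage of untreated cells.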
# [12] = target: T1, Delta(24)-sterol reductase (Mus musculus); assay: Inhibition of DR24 in mouse Neuro2a cells assessed as decrease in 7-DHC levels at 1 uM by LC-MS/GC-MS analysis; type: cell-based; method in brief: as §1
# [13] = target: T2, 3-beta-hydroxysteroid-Delta(8),Delta(7)-isomerase (Mus musculus); assay: Inhibition of delta 8-7 isomerase in Dhcr7-deficient mouse Neuro2a cells assessed as decrease in 7-DHC levels at 20 nM after 24 hrs by LC-MS analysis; type: cell-based
# Method in brief: (§6)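 384-well screen: Dhcr7-deficient Neuro2a cells (13000/well) dispensed in 0.5% FBS medium onto predeposited compound (five wells each at 20 and 200 nM) and incubated 24 h at 37 °C. Nuclei Hoechst-stained and counted by automated imaging. Cells lysed in MeOH with deuterated and 13C standards, then derivatised with PTAD for 20 min at RT. 7-DHC measured by isocratic UPLC-MS (SRM) and expressed as pg per cell; DMSO wells served as controls.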
# [14] = target: T2, 3-beta-hydroxysteroid-Delta(8),Delta(7)-isomerase (Mus musculus); assay: Inhibition of delta 8-7 isomerase in Dhcr7-deficient mouse Neuro2a cells assessed as increase in zymosterol levels at 1 uM by LC-MS/GC-MS analysis; type: cell-based; method in brief: as §3
# [15] = target: T2, 3-beta-hydroxysteroid-Delta(8),Delta(7)-isomerase (Mus musculus); assay: Inhibition of delta 8-7 isomerase in Dhcr7-deficient mouse Neuro2a cells assessed as decrease in 7-DHC levels at 200 nM after 24 hrs by LC-MS analysis; type: cell-based; method in brief: as §6
# Fibroblast = assay: Decrease in cholesterol levels in human SLOS fibroblasts at 10 nM after 5 days by LC-MS/GC-MS analysis; type: functional, cell-based; method in brief: as §5
# [16] = target: T3, Delta(24)-sterol reductase (Homo sapiens) (UniProt Q15392); assay: Inhibition of DR24 in human SLOS fibroblasts assessed as decrease in 7-DHC levels at 10 nM after 5 days by LC-MS/GC-MS analysis; method in brief: as §5
# T3 sequence (whole entry): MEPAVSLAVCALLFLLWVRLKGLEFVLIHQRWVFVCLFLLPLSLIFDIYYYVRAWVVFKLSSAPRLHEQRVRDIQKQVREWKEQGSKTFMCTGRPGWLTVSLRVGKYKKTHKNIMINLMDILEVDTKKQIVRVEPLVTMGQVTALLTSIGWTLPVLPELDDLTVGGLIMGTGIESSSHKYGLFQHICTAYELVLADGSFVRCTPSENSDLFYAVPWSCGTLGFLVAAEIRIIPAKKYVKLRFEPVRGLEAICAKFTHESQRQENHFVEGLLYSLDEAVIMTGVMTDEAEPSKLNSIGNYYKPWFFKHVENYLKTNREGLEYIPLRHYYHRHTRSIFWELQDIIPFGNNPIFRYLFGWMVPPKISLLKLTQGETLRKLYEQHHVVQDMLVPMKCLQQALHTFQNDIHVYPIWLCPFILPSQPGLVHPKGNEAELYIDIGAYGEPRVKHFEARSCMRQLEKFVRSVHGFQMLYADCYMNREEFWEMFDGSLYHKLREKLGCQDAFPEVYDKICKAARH
# [17] = target: T1, Delta(24)-sterol reductase (Mus musculus); assay: Inhibition of DR24 in Dhcr7-deficient mouse Neuro2a cells assessed as decrease in 7-DHC levels at 200 nM after 24 hrs by LC-MS analysis; type: cell-based; method in brief: as §2
# [18] = target: T2, 3-beta-hydroxysteroid-Delta(8),Delta(7)-isomerase (Mus musculus); assay: Inhibition of delta 8-7 isomerase in Dhcr7-deficient mouse Neuro2a cells assessed as decrease in 7-DHC levels at 1 uM by LC-MS/GC-MS analysis; type: cell-based; method in brief: as §4
# [19] = target: T3, Delta(24)-sterol reductase (Homo sapiens); assay: Inhibition of DR24 in human SLOS fibroblasts assessed as decrease in 7-DHC levels at 100 nM after 5 days by LC-MS/GC-MS analysis
# Method in brief: (§7)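 SLOS patient skin fibroblasts (passage 8–20; three different lines) grown in 96-well plates in delipidated serum with compound for 5 days. 7-DHC and cholesterol quantified by PTAD-derivatisation UPLC-MS with isotopic standards. Values expressed as percentage of 7-DHC in the same cells grown without compound.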
# [20] = target: 3-beta-hydroxysteroid-Delta(8),Delta(7)-isomerase (Homo sapiens) (UniProt Q15125); assay: Inhibition of delta 8-7 isomerase in human SLOS fibroblasts assessed as decrease in 7-DHC levels at 100 nM after 5 days by LC-MS/GC-MS analysis; method in brief: as §7
# Chain of 3-beta-hydroxysteroid-Delta(8),Delta(7)-isomerase (Homo sapiens) (Q15125 whole entry): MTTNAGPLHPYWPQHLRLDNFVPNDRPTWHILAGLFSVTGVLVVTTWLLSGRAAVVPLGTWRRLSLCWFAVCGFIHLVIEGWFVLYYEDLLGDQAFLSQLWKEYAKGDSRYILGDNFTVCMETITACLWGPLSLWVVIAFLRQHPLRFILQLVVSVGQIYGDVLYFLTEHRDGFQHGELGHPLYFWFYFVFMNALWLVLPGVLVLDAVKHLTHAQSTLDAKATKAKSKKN
structure (smiles),measurement,setting,value
O=C1CCc2ccc(OCCCCN3CCN(c4cccc(Cl)c4Cl)CC3)cc2N1 [ARIPIPRAZOLE],Activity,N2a [1],Active
same,Activity,N2a [2],Active
same,fold change (FC),N2a [3],40
same,Activity,N2a [4],Active
CCN(CC)CCOc1ccc(C(=C(Cl)c2ccccc2)c2ccccc2)cc1 [CLOMIPHENE],inhibition,[5],Active
same,inhibition,[6],Active
same,Activity (decrease in 7-DHC levels),[7],Active
same,inhibition,[8],Active
same,Activity,[9],Non-toxic
same,inhibition,[10],Active
same,inhibition,[11],Active
same,Decrease in 7-DHC levels (active/inactive call),[12],Active
same,inhibition,[13],Active
same,inhibition,[14],Active
same,inhibition,[15],Active
same,Activity,Fibroblast,inactive
same,inhibition,[16],Active
same,inhibition,[17],Active
same,inhibition,[18],Active
CN(C)CCOc1ccc(/C(=C(/CCCl)c2ccccc2)c2ccccc2)cc1 [TOREMIFENE],inhibition,[6],Active
same,Activity (decrease in 7-DHC levels),[7],Active
same,inhibition,[8],Active
same,Activity,[9],Toxic
same,inhibition,[10],Active
same,inhibition,[19],Active
same,inhibition,[20],Active
same,inhibition,[12],Active
same,inhibition,[14],Active
same,inhibition,[18],Active
